{"data": "Experimental data gathered from unrelated publications", "target": "Protein kinase C iota type (PRKCI, Homo sapiens, UniProt P41743)", "Sequence (P41743 1-596, as in one of the studies)": "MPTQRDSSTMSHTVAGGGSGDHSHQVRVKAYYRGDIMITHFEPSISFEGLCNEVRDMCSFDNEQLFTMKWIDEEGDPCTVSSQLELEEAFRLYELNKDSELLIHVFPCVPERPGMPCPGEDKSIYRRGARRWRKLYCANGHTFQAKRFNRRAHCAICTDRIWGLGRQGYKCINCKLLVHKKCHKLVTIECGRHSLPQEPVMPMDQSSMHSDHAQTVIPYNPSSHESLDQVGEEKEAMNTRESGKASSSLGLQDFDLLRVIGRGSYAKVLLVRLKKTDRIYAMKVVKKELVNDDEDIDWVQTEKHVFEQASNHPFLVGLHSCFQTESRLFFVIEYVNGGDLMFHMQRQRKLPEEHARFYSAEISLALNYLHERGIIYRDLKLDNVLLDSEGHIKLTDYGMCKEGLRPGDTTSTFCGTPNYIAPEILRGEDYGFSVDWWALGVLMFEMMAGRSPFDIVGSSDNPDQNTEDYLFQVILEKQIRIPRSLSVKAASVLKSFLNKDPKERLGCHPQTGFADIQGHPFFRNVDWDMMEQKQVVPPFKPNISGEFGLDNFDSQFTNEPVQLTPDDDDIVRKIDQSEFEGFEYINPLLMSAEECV"}
{"Compound": "O=C(NCCCN1CCOCC1)c1ccc(Nc2nccc(-c3cc4ccccc4s3)n2)cc1", "assay": "binding, competition with immobilised ligand", "setting": "1 µM", "remaining binding": "87%"}
{"Compound": "C[C@@H]1CCN(c2nccc(-c3cnn4ncccc34)n2)C1", "assay": "binding", "setting": "1 µM", "remaining binding": "64%"}
{"Compound": "CCN1CCN(Cc2ccc(C(=O)Nc3ccc(C)c(Oc4ccc5c(c4)CC(=O)N5)c3)cc2C(F)(F)F)CC1", "assay": "binding, competition with immobilised ligand", "setting": "1 µM", "remaining binding": "100%"}
{"Compound": "O=C(NCCCN1CCOCC1)c1ccc(Nc2ncc(Cl)c(-c3ccc(Cl)s3)n2)cc1", "assay": "binding, competition with immobilised ligand", "setting": "1 µM", "remaining binding": "98%"}
{"Compound": "COc1cnc(Nc2cccc(S(N)(=O)=O)c2)nc1N1CCN(c2ccccc2)C(=O)C1", "assay": "binding, competition with immobilised ligand", "setting": "1 µM", "remaining binding": "96%"}
{"Compound": "Nc1ncc2c(n1)-c1c([nH]c3ccc(C#CC4CC4)cc13)CCCC2", "assay": "binding, competition with immobilised ligand", "setting": "1 µM", "remaining binding": "89%"}
{"Compound": "COc1ccc2c(c1)O[C@@H](c1ccc(OC)c(OC)c1)C[C@H]2NC(=O)C1(c2ccc3c(c2)OC(F)(F)O3)CC1", "assay": "cell-free assay, competition with immobilised ligand", "setting": "1 µM", "remaining binding": "92%"}
{"Compound": "COc1ncc2cc3ccccc3nc2c1C#N", "assay": "cell-free assay, competition with immobilised ligand", "setting": "5 µM", "remaining binding": "100%"}
{"Compound": "CC1CCCN1c1nccc(-c2cnn3ncccc23)n1 (stereo not drawn)", "assay": "binding", "setting": "1 µM", "remaining binding": "100%"}
{"Compound": "Cc1c(NC(=O)c2cc(C(N)=O)nc3cc(F)ccc23)c(C(F)(F)F)nn1Cc1ccc(C(C)(C)C)cc1", "assay": "cell-free assay, competition with immobilised ligand", "setting": "1 µM", "remaining binding": "98%"}
{"Compound": "O=C(NCC1CCOCC1)c1n[nH]cc1NC(=O)c1c(F)cccc1F", "assay": "binding, competition with immobilised ligand", "setting": "1 µM", "remaining binding": "73%"}
{"Compound": "CNC(=O)[C@@H]1CC[C@@H](n2c(-c3ccc4cnccc4c3)nc3ccc(C(=O)NCc4cccc(C(N)=O)c4)cc32)C1", "assay": "binding, competition with immobilised ligand", "setting": "1 µM", "remaining binding": "97%"}
{"Compound": "O=C(c1ccc(Nc2nccc(-c3cc4ccccc4s3)n2)cc1)N1CCC(N2CCCC2)CC1", "assay": "binding, competition with immobilised ligand", "setting": "1 µM", "remaining binding": "54%"}
{"Compound": "O=C(Nc1cccnn1)N1CC(C/C=C/c2cncc(Oc3ccc(C(F)(F)F)cn3)n2)C1", "assay": "cell-free assay, competition with immobilised ligand", "setting": "1 µM", "remaining binding": "96%"}
{"Compound": "CN(C)c1nccc(-c2cnn3ncccc23)n1", "assay": "binding", "setting": "1 µM", "remaining binding": "81%"}
{"Compound": "CN([C@@H]1CCc2c(CC(=O)O)c3ccccc3n2C1)S(=O)(=O)c1ccc(F)cc1", "assay": "cell-free assay, competition with immobilised ligand", "setting": "1 µM", "remaining binding": "100%"}
{"Compound": "CN(CCCC(F)(F)F)c1nccc(-c2cnn3ncccc23)n1", "assay": "binding", "setting": "1 µM", "remaining binding": "100%"}
{"Compound": "CN([C@@H]1CCc2c(CC(=O)O)c3cc(S(C)(=O)=O)ccc3n2C1)S(=O)(=O)c1ccc(F)cc1", "assay": "cell-free assay, competition with immobilised ligand", "setting": "1 µM", "remaining binding": "100%"}
{"Compound": "CN(C)c1ncc(F)c(-c2cnn3ncccc23)n1", "assay": "binding", "setting": "1 µM", "remaining binding": "100%"}
{"Compound": "C[C@@H]1CN(c2cc(-c3n[nH]c4ccc(OC5(C)CC5)cc34)ncn2)C[C@H](C)O1", "assay": "cell-free assay, competition with immobilised ligand", "setting": "0.1 µM", "remaining binding": "80%"}
{"Compound": "COc1ccnn2ncc(-c3ccnc(N(C)C)n3)c12", "assay": "binding", "setting": "1 µM", "remaining binding": "74%"}
